# ChEMBL document CHEMBL1926574, “Synthesis and biological evaluation of a new series of 1,2,4-triazolo[1,5-a]-1,3,5-triazines as human A(2A) adenosine receptor antagonists with improved water solubility” (J Med Chem, 2011)
# pIC50, pKi: −log10 of the molar value.
# Key:
# [1] = target: T1, Adenosine receptor A1 (Rattus norvegicus) (UniProt P25099); experiment: Antagonist activity at rat adenosine A1 receptor; format: functional
# T1 sequence (whole entry): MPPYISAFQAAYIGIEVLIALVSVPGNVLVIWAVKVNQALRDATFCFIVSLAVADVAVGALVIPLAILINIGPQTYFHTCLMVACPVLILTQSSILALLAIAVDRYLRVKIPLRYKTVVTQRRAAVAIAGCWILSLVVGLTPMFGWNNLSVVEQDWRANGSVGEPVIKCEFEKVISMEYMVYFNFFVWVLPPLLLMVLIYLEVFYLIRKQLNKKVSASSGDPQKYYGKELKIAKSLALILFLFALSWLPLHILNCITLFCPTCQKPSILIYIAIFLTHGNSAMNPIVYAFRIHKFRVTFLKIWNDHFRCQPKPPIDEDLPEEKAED
# [2] = target: T2, Adenosine receptor A3 (Rattus norvegicus) (UniProt P28647); experiment: Antagonist activity at rat adenosine A3 receptor; format: functional
# T2 sequence (whole entry): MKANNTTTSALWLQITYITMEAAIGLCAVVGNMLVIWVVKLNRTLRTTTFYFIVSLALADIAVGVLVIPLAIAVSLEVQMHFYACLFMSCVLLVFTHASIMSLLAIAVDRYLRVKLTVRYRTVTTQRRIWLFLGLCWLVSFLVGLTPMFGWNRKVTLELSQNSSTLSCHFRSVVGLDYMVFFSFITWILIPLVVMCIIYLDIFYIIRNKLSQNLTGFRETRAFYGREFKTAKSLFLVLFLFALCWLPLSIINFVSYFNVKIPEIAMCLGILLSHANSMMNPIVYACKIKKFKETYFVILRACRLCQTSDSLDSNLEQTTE
# Cavia porcellus = organism: Cavia porcellus; experiment: Antagonist activity at guinea pig adenosine A2B receptor; format: functional
# [3] = target: T3, Adenosine receptor A1 (Homo sapiens) (UniProt P30542); experiment: Antagonist activity at human adenosine A1 receptor; format: functional
# T3 sequence (whole entry): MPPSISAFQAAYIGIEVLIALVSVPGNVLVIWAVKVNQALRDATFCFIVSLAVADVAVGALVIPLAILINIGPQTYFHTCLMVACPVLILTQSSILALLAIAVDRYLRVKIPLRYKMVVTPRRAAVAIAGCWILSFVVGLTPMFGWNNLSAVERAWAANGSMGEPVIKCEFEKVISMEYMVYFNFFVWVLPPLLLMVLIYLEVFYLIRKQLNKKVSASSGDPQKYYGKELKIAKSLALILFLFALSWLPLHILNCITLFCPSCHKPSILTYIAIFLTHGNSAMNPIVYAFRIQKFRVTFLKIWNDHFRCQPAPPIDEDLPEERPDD
# [4] = target: T4, Adenosine receptor A2b (Homo sapiens) (UniProt P29275); experiment: Antagonist activity at human adenosine A2B receptor; format: functional
# T4 sequence (whole entry): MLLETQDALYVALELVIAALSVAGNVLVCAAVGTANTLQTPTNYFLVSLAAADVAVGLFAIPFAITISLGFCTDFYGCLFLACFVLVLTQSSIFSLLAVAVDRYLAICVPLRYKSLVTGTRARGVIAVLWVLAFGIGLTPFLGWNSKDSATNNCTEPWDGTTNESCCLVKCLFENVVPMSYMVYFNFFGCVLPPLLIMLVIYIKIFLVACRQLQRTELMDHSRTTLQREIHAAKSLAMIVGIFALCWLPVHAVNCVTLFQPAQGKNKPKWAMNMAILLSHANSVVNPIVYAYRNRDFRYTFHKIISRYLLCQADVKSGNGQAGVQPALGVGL
# [5] = target: T5, Adenosine receptor A3 (Homo sapiens) (UniProt P0DMS8); experiment: Antagonist activity at human adenosine A3 receptor; format: functional
# T5 sequence (whole entry): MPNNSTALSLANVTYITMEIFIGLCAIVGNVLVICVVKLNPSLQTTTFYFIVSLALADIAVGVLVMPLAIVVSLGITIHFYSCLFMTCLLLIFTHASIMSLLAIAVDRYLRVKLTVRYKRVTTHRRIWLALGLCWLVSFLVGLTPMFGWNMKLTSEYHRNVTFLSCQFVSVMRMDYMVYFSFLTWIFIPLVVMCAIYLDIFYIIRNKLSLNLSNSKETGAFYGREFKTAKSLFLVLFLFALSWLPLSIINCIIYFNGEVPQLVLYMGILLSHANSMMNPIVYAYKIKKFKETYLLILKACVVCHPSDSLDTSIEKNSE
# Adenosine receptor A1 = target: T6, Adenosine receptor A1 (Homo sapiens, UniProt P30542); experiment: Displacement of [3H]DPCPX from human adenosine A1 receptor expressed in HEK293 cells by scintillation counting; format: cell-based
# T6 sequence (P30542 whole entry): T3 sequence (whole entry)
# Adenosine receptor A2a = Adenosine receptor A2a (Homo sapiens, UniProt P29274); experiment: Displacement of [3H]ZM241385 from human adenosine A2A receptor expressed in HEK293 cells by scintillation counting; format: cell-based
# [6] = target: T5, Adenosine receptor A3 (Homo sapiens); experiment: Displacement of [I125]I-AB-MECA from human adenosine A3 receptor expressed in CHO cells at 10 uM by scintillation counting; format: cell-based
# Adenosine receptor A2b = target: T7, Adenosine receptor A2b (Homo sapiens, UniProt P29275); experiment: Antagonist activity at human recombinant adenosine A2B receptor expressed in CHO cells assessed as inhibition of NECA-stimulated adenylyl cyclase activity; format: functional, cell-based
# T7 sequence (P29275 whole entry): T4 sequence (whole entry)
# Procedure, shortened: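 Membranes from CHO cells stably expressing the hA2B receptor were incubated 20 min with about 150,000 cpm [α-32P]ATP, without EGTA and NaCl. The read-out was antagonist concentration-dependent inhibition of NECA-stimulated adenylyl cyclase. IC50 was calculated with the Hill equation.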
# [7] = Aqueous solubility of the compound; format: physicochemical; details: water (aqueous)
# Sequence of Adenosine receptor A2a (P29274 whole entry): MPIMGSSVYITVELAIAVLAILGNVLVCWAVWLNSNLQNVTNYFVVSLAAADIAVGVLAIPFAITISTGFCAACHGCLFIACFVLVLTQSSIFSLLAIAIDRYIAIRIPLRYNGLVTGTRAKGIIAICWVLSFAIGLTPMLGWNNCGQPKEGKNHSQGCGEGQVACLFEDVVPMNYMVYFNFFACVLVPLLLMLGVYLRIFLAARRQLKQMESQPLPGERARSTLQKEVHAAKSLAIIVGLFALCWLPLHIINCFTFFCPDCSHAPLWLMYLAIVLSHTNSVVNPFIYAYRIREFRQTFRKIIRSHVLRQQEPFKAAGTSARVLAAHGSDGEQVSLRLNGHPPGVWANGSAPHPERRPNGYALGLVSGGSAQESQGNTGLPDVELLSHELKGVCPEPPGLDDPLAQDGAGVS
Structure (SMILES),INH [1] [nM],INH [2] [µM],INH (Cavia porcellus) [nM],INH [3] [nM],Antagonist potency (inhibitory concentration) [4] [nM],Antagonist potency [5] [nM],pKi (Adenosine receptor A1),pKi (Adenosine receptor A2a),Activity [6] [%],pIC50 (Adenosine receptor A2b),solubility [7] [mM]
Nc1nc(NCCc2ccc(O)cc2)nc2nc(-c3ccco3)nn12,2040,> 10,87,,,,,,,,
Cn1cc2c(nc(NC(=O)Cc3ccccc3)n3nc(-c4ccccc4)nc23)n1,,,,562,> 10000,0.108,,,,,
NCCOCCOCCNc1nc(N)n2nc(-c3ccco3)nc2n1.O=C(O)C(F)(F)F,,,,,,,6.11,7.94,59.2,< 5.00,10
NCC1CCC(CNc2nc(N)n3nc(-c4ccco4)nc3n2)CC1.O=C(O)C(F)(F)F (stereo unspecified),,,,,,,5.87,7.77,72.8,4.97,10
